Screens from PubChem.
The list is not random: actives were taken first. Their share in the collection is about 1.4%.
APJ agonist = activates the human apelin receptor APJ; 330,000 tested, 0.11% active; CHO-K1 APJ PathHunter beta-arrestin, luminescence; 0% DMSO wells, 100% apelin; AID 2520; P35414; activation, % at 20 µM;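 active means activation more than six SD over the plate average, tested at 20 µM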;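 further: 0% = DMSO alone and 100% = apelin-13 at 10 nM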
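Assay system: CHO-K1 cells stably expressing ProLink-tagged human APJ and arrestin–beta-gal acceptor. Compound dosing: 20 µM single point, 1% DMSO. Times: 16-18 h seeding, 90 min dark compound exposure, 60 min detection. Detection: beta-gal luminescence. Evaluation: APJ–arrestin association signal. Controls: negative DMSO alone, positive Apelin-13 at 10 nM.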
APJ antagonist = blocks the human apelin receptor APJ. P35414. CHO-K1 APJ beta-arrestin complementation, luminescence. inhibition, % at 20 µM. 330,000 tested, 0.32% active;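 active means inhibition above about 40% at 20 µM, limit read from the data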;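 further: cells challenged with 10 nM apelin-13 agonist together with compound; plate controls were apelin-13 plus DMSO wells for no effect and DMSO wells lacking apelin-13 for full effect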
A3A deaminase = inhibitors of human APOBEC3A DNA deaminase; P31941; recombinant A3A, FAM/TAMRA ssDNA deamination fluorescence; inhibition, % at 20 µM; 330,000 tested, 0.41% active;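 active means at least 40% inhibition at 20 µM here, with at most 30% in a related deaminase screen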;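 further: plate controls were A3A with DMSO for no effect and wells lacking A3A enzyme for full effect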
Target sequence (P31941 whole entry, looked up): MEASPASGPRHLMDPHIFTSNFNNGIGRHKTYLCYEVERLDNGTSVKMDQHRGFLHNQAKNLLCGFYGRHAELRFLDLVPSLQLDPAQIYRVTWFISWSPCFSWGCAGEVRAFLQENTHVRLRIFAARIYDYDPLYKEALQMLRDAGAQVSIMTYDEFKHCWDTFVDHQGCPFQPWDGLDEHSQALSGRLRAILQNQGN
APOBEC3G inh = APOBEC3G (human) deaminase inhibition; recombinant A3G, ssDNA deamination FAM/TAMRA fluorescence; inhibition, % at 20 µM; 330,000 tested, 0.28% active; AID 493012;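 active means inhibition of at least 40% at 20 µM, with no more than 30% in the related APOBEC3A deaminase screen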;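 further: plate controls were DMSO wells with A3G for no effect and wells lacking A3G enzyme for full effect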
Target sequence (Q9HC16 whole entry, looked up): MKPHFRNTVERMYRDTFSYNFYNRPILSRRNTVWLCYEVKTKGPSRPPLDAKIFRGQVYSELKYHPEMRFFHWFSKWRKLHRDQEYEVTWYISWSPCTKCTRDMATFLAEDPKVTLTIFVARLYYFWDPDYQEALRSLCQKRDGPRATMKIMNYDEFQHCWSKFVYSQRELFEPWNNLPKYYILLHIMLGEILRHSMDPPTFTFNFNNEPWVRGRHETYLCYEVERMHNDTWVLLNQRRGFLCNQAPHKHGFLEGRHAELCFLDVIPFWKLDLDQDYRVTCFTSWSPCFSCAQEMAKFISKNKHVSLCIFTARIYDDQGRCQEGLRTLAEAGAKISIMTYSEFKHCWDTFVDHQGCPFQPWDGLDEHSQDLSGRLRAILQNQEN
CXCR6 inh = blocks human CXCR6 beta-arrestin recruitment; O00574; CHO-K1 PathHunter CXCR6 beta-arrestin, luminescence; inhibition, % at 20 µM; 360,000 tested, 0.36% active; AID 602244; in the data active means inhibition above about 34%, passing the limit was not always enough;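 further: antagonist mode with CXCL16 agonist at 10 nM final; 0% = 10 nM CXCL16 with DMSO and 100% = unstimulated wells without agonist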
CCR6 antag = antagonists of human CCR6 receptor; CHO-K1 CCR6 PathHunter beta-arrestin, luminescence, CCL20-stimulated; inhibition, % at 20 µM; 340,000 tested, 0.49% active;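 active means compounds whose inhibition of the agonist-driven luminescence signal at 20 µM reaches about 50%, limit read from the data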;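 further: cells stimulated with CCL20 at 14 nM final; plate controls were DMSO with CCL20 for no effect and DMSO without agonist for full effect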
APJ ag conf = APJ receptor agonism confirmation. shares compounds with APJ agonist. CHO-K1 APJ PathHunter beta-arrestin, luminescence. activation, % at 20 µM. 310 tested, 10% active. AID 2764;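 active means activation above 40%, taking the highest of four retests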;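 further: plate controls were DMSO wells for no effect and apelin-13 at 10 nM for full effect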
Active calls of the source: *; x = no result shown.

SMILES	APJ agonist	APJ antagonist	A3A deaminase	APOBEC3G inh	CXCR6 inh	CCR6 antag	APJ ag conf
COc1ccc([C@H]2C[C@H](O)[C@@H](n3cc(COC(=O)c4ccccc4)nn3)CN2C(=O)C2CCCCC2)cc1	x	x	x	x	1	x	x
N#C/C(=C\c1ccc(O)c(O)c1)S(=O)(=O)c1ccccc1	-7	19	2	7	23	53*	x
COc1ccc2oc(C(=O)Nc3ccc(S(=O)(=O)N(C)C4CCN(C)CC4)cc3)c(C)c2c1	51*	4	-1	-3	-13	-1	12
CC1=NN(c2ccccc2)C(=O)C1(C)C	-3	11	-2	-2	-2	5	x
Cc1ccc(NC(=O)C/C(N)=N/OC(=O)c2ccccc2)cc1	11*	-22	3	-3	-13	-30	16
CC1=C/C(=N\OS(=O)(=O)c2ccccc2)C(C)=CC1=O	109*	-10	-2	-1	24	43	86*
CC(=O)c1c(C)[nH]c(C(=O)OCc2cc(-c3ccco3)on2)c1C	13*	8	19	3	2	8	4
COc1ccc(COC(=O)C2=C(C)NC(=O)NC2c2ccc(F)cc2)cc1 (stereo unspecified)	23*	-7	0	-2	2	-20	12
Cc1ccc(N=C2NC(=O)/C(=C\c3cccs3)S2)cc1C	-2	-4	-1	-10	10	18	x
Cc1ccc2nc(/C(C#N)=C\c3ccc([N+](=O)[O-])o3)[nH]c2c1	95*	-45	-1	-1	-1	-21	13
N/C(=N\OC(=O)c1cc(-c2ccccc2)nc2ccccc12)c1ccc(Cl)cc1	16*	-16	-1	-6	-12	-16	20
CCn1c(CC(=O)Nc2ccc(C)c(Cl)c2)nnc1SCC(=O)Nc1nc(C)cs1	20*	-14	1	3	-8	3	5
Cc1sc(NC(=O)C2CC(=O)N(Cc3ccco3)C2)nc1-c1ccccc1 (stereo unspecified)	x	x	x	x	-2	x	x
Cc1ccc(/C=N/NC(=O)CSc2nnc(-c3ccccc3)n2-c2ccc(Cl)cc2)o1	14*	-85	-1	-4	-11	-20	43*
Cc1[nH]c2ccccc2c1C(=O)COC(=O)C1CC(O)CN1S(=O)(=O)c1ccc(Cl)cc1 (stereo unspecified)	28*	-16	-6	-10	-6	-14	4
O=C(/C=C/c1ccccn1)c1cc(Br)ccc1O	0	-5	-6	4	5	59*	x
COc1ccc(Cl)cc1/C=C/c1ccc2cccc(O)c2n1	-7	39	-2	-7	19	38	x
Cn1c(SCC(=O)Nc2ccccc2)nc2ccccc2c1=O	1	-20	-4	0	-8	12	x
COc1cc(C(=O)c2nccc3cc(OC)c(OC)cc23)c([N+](=O)[O-])cc1OC	14*	-11	-2	-2	-2	-4	4
CSc1ccc(C(=O)C2CCCN(C(=O)c3ccc4c(c3)no[n+]4[O-])C2)cc1 (stereo unspecified)	18*	-107	3	-4	-18	-3	44*
Cc1c(C(=O)O)sc2nc(CSc3ncc(C(F)(F)F)cc3Cl)[nH]c(=O)c12	0	2	-3	-6	3	14	x
Cc1cc(/C=C\c2ccc3cc(N(C)C)ccc3[n+]2C)c(C)n1-c1ccccc1	14	11	2	5	22	51*	x
COc1ccc(N2CSC3=C(C#N)C(c4cc(OC)ccc4OC)CC(=O)N3C2)c(OC)c1 (stereo unspecified)	20	-15	1	32	-12	14	x
CCN(CC(=O)Nc1c(F)cccc1F)C(=O)c1cc(C)nc2ccccc12	-7	-7	-5	-8	7	1	x
COc1ccc(/C=C2\SC(N)=NC2=O)cc1	-3	-3	-5	-5	-8	-22	x
SMILES	APJ agonist	APJ antagonist	A3A deaminase	APOBEC3G inh	CXCR6 inh	CCR6 antag	APJ ag conf
CN(C)C(=O)NC1c2ccccc2-c2ccccc21	0	17	-2	-10	-6	4	x
COc1ccc(Nc2nc3ccccc3n3nnnc23)cc1	-3	5	1	-6	5	7	x
COc1cccc(NC(=O)Nc2nc(-c3ccc(OC)c(OC)c3)cs2)c1	19*	-17	-1	-3	-12	-3	32
O=C1CCCCC(=O)[C@H](OC(=O)c2ccccc2)C[C@H](c2ccccc2)O1	x	x	x	x	-22	x	x
Cc1ccc(S(=O)(=O)N2C(=O)CCC2C(=O)O/N=C(\N)c2cccc([N+](=O)[O-])c2)cc1 (stereo unspecified)	37*	-132	5	3	-36	-41	23
COc1ccc(/C=N/NC(=O)c2ccc(COCC(F)(F)C(F)F)cc2)cc1	3	-11	-6	-3	-8	6	x
CCOC(=O)c1ccc(-n2c(C)ccc2C)cc1	-3	-4	0	-7	4	-5	x
CCC1CCCCN1CCCNC(=O)c1ccc(CS(=O)(=O)c2ccc(Br)cc2)o1 (stereo unspecified)	-7	-3	-8	-8	-2	6	x
CS(=O)(=O)c1cnc(-c2ccccc2)nc1Sc1ccc(F)cc1	18*	-17	-1	-2	0	-3	13
COC(=O)c1ccc(CNC(=O)C2CCC(=O)N(CCc3ccccn3)C2)cc1 (stereo unspecified)	x	x	x	x	-2	x	x
CC(=O)Nc1sc(N/N=C\c2ccccc2F)nc1-c1cccs1	0	5	0	-2	11	50*	x
NS(=O)(=O)c1ccc(-c2ccc(/C=C3\C(=O)Nc4ccccc43)o2)cc1	-2	-20	-1	-7	x	x	x
c1ccc(/N=C2\N=C(Nc3ccccn3)c3ccccc32)nc1	-4	24	-2	-5	31	56*	x
O=C(COC(=O)C1CCN(S(=O)(=O)c2cccs2)CC1)c1ccc2c(c1)OCCO2	-3	12	-3	-2	-9	10	x
CC(C)(C)NC(=O)C(c1ccccc1)N(Cc1ccco1)C(=O)c1csnn1 (stereo unspecified)	-6	11	1	-1	0	-3	x
COC(=O)c1ccc(NS(=O)(=O)c2ccc(S(=O)(=O)N3CCOCC3)cc2)cc1	-2	10	2	-3	-6	9	x
COc1cccc(N2CCN(c3ncnc4c3cnn4-c3ccc(C)cc3C)CC2)c1	16*	-58	-4	-12	-4	-7	34
CC1Sc2ccc(S(=O)(=O)CCC(=O)N3CCc4ccccc43)cc2NC1=O (stereo unspecified)	-1	22	-2	-4	-3	9	x
